The values below come from ChEMBL document CHEMBL3992564, “Design and synthesis of novel, potent and selective hypoxanthine analogs as adenosine A1 receptor antagonists and their biological evaluation” (Bioorg Med Chem, 2017).

Series [1] is described as follows: Volume of distribution at steady state in Wistar rat at 3 mg/kg, iv by LC-Ms/MS analysis. It counts as ADME, organism-based. The conditions noted are these: in vivo, read-out: Vdss. In a few lines: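 Male Wistar rats (230 ± 15 g), fasted overnight with water available. IV dosing at 3 mg/kg by tail vein as solution (0.6 mg/mL, 5 mL/kg). PO dosing at 5 mg/kg by oral gavage. Serial blood sampling into K2EDTA from 0.008 (IV only) to 24 h. Plasma precipitated with acetonitrile containing internal standard and analysed by LC/MS/MS. Non-compartmental parameters calculated per animal; values are means of n = 4.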

Series [2] has as its target T1, Adenosine receptor A2b (Homo sapiens, UniProt P29275).
T1 sequence (P29275 whole entry): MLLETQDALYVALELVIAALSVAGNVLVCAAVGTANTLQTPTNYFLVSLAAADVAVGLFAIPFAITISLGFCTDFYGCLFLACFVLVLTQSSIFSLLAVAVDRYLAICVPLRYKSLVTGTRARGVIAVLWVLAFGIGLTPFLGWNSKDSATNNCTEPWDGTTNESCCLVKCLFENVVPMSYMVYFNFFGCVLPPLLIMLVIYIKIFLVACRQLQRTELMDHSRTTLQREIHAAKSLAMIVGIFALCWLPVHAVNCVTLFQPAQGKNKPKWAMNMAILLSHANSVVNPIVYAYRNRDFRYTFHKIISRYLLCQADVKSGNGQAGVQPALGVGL
Put plainly: Antagonist activity at human adenosine A2B receptor expressed in HEK293 cells assessed as reduction in NECA-induced increase in cAMP level preincubated for 15 mins followed by NECA addition measured after 15 mins by HTRF assay. It counts as functional, cell-based. In a few lines: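 Overnight HEK-A1 or HEK-A2B cultures were treated with 1 U/mL ADA for 90 min at 37°C. Compound was added for 15 min, then agonist for 15 min (1 nM CPA for A1; 70 nM NECA for A2B) at room temperature in incomplete DMEM with ADA. Rolipram (20 µM) was included for A1 only. cAMP was read by HTRF.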

Series [3] has as its target T2, Adenosine receptor A1 (Homo sapiens, UniProt P30542).
T2 sequence (P30542 whole entry): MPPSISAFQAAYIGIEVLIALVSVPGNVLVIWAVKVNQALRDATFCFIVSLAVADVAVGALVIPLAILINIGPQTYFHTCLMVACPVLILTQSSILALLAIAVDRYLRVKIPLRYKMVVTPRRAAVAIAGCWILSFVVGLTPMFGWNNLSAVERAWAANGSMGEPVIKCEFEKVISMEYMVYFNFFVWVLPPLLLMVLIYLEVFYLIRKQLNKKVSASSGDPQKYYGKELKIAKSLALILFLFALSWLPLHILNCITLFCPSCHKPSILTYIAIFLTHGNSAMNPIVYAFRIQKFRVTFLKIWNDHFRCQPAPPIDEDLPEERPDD
Put plainly: Displacement of [3H]DPCPX from human adenosine A1 receptor expressed in HEK293 cell membranes after 90 mins. On the technique in general: Loss of bound radioactivity is the signal in a displacement assay; it reports binding, not function.

In series [4] the target is T2, Adenosine receptor A1. Put plainly: Antagonist activity at human adenosine A1 receptor expressed in HEK293 cells assessed as reduction in CPA-mediated inhibition of forskolin-stimulated cAMP level preincubated for 15 mins followed by CPA treatment for 15 mins and subsequent addition of forskolin measured after 30 mins by HTRF assay. It counts as functional, cell-based. (In general: cAMP levels reflect the balance of adenylyl cyclase and phosphodiesterase activity.)

Series [5] deals with Liver. Put plainly: Metabolic stability in human liver microsomes assessed as metabolic rate measured after 30 mins in presence of NADPH. Format: ADME, microsome. The conditions noted are these: 0.5 h. For orientation: Liver microsomes are a subcellular fraction often used to study metabolism.
The target in series [6] is Adenosine receptor A2a (Homo sapiens, UniProt P29274). Put plainly: Displacement of [3H]ZM241385 from human adenosine A2A receptor expressed in HEK293 cell membranes after 90 mins. In a few lines: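 Membranes from HEK-293 cells stably transfected with human receptor, pre-treated with adenosine deaminase. Radioligands: 1 nM [3H]DPCPX (A1), 1 nM [3H]ZM241385 (A2A), 1.6 nM [3H]MRS-1754 (A2B), 2 nM [3H]HEMADO (A3). Buffers: Tris pH 7.4 (A1, A2A, A3) or pH 6.5 (A2B), with ADA. Incubated 90 min at room temperature, then filtered. Nonspecific binding defined with 100 µM NECA. Ki from 8 concentrations run in triplicate.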
Adenosine receptor A2a, sequence (P29274 whole entry): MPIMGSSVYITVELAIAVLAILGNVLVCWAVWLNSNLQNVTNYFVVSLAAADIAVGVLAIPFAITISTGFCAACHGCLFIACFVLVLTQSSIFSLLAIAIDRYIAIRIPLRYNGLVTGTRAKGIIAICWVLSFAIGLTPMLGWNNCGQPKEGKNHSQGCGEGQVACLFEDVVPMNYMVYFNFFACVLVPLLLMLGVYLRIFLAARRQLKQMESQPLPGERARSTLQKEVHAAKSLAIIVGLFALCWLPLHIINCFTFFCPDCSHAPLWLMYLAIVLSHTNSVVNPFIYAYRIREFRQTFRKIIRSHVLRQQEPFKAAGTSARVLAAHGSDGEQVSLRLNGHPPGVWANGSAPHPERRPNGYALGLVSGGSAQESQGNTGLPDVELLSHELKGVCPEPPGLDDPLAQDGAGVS

A short description of series [7]: AUC (0 to t) in Wistar rat at 3 mg/kg, iv by LC-Ms/MS analysis. It counts as ADME, organism-based. Conditions: in vivo. The procedure, abridged:
(§1)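 Male Wistar rats (230 ± 15 g), fasted overnight with water available. IV dose of 3 mg/kg given by tail vein as a solution (0.6 mg/mL, 5 mL/kg). PO dose of 5 mg/kg given by gavage as a suspension. Blood was collected into K2EDTA at 0.008 (IV only) to 24 h and plasma was spun off. Samples were precipitated with acetonitrile and run on LC/MS/MS. Parameters came from non-compartmental analysis of individual animals, mean of n = 4.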

A short description of series [8]: Metabolic stability in rat liver microsomes assessed as parent compound remaining measured after 30 mins in presence of NADPH. Format: ADME, microsome. The conditions noted are these: read-out: Stability.
A short description of series [9]: Thermodynamic solubility of the compound in pH 7.4 solution. Format: physicochemical. Conditions: read-out: Therm_solubility.
Series [10] relates to Liver. The series is described as follows: Metabolic stability in rat liver microsomes assessed as metabolic rate measured after 30 mins in presence of NADPH. It counts as ADME, microsome. Conditions: 0.5 h.
Series [11] is described as follows: Thermodynamic solubility of the compound in pH 4 solution. Conditions: read-out: Therm_solubility. Format: physicochemical.
Series [12] is described as follows: Elimination half life in Wistar rat at 3 mg/kg, iv by LC-Ms/MS analysis. It counts as ADME, organism-based. Conditions: in vivo, read-out: beta t1/2 (converted). The procedure, abridged:
as §1

Series [13] can be described thus: Metabolic stability in human liver microsomes assessed as parent compound remaining measured after 30 mins in presence of NADPH. It counts as ADME, microsome. Conditions: read-out: Stability.
Series [14] can be described thus: Clearance in Wistar rat at 3 mg/kg, iv by LC-Ms/MS analysis. It counts as ADME, organism-based. The conditions noted are these: in vivo. In a few lines: as §1
The target in series [15] is CYP2D6 (Homo sapiens, UniProt P10635). The series is described as follows: Inhibition of CYP2D6 (unknown origin) at 5 uM relative to control. Format: ADME.
CYP2D6, sequence (P10635 whole entry): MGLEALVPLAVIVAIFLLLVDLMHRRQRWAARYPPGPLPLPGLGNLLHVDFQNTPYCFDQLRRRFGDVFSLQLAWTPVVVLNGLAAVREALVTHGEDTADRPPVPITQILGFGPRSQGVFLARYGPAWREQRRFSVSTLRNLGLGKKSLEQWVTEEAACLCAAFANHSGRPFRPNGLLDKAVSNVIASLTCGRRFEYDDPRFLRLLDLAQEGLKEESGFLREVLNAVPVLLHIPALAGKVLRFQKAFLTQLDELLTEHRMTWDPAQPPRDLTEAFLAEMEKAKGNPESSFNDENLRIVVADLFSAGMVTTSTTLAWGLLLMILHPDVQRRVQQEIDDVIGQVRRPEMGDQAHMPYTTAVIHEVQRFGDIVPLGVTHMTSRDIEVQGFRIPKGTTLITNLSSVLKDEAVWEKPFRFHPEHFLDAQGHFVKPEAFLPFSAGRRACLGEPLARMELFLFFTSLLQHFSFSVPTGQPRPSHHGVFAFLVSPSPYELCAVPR
The target in series [16] is T3, CYP1A2 (Homo sapiens, UniProt P05177).
T3 sequence (P05177 whole entry): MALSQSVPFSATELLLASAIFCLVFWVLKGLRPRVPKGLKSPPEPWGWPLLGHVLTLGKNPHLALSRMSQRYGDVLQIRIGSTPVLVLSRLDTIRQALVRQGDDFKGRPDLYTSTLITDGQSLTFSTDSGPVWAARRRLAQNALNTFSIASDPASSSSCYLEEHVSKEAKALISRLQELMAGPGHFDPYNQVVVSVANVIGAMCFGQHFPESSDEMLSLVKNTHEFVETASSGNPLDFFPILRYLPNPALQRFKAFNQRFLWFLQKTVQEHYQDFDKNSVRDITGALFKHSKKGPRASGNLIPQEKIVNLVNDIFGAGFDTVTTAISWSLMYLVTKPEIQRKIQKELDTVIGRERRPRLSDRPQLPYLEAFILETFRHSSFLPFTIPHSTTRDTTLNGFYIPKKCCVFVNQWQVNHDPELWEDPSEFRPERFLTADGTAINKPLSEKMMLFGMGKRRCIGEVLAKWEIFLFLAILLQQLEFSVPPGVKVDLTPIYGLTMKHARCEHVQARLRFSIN
The series is described as follows: Inhibition of CYP1A2 (unknown origin) at 5 uM relative to control. It counts as ADME.

The target of series [17] is CYP3A4 (Homo sapiens, UniProt P08684). Put plainly: Inhibition of CYP3A4 (unknown origin) at 5 uM relative to control. It counts as ADME.
CYP3A4, sequence (P08684 whole entry): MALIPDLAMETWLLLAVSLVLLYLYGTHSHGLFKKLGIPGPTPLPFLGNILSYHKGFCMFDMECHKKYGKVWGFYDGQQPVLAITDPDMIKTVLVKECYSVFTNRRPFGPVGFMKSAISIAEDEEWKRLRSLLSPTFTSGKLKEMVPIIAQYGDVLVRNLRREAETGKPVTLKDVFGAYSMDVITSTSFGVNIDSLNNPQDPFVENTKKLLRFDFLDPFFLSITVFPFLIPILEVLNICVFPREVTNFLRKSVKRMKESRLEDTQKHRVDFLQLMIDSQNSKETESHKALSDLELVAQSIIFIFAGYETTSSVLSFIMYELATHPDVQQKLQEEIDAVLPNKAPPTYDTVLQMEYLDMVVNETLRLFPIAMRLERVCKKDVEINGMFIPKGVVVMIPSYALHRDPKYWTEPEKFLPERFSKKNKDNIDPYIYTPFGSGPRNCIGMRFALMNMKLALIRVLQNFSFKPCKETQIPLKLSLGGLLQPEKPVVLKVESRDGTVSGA

≈ marks a conversion by molar mass, not a printed value. A value given as a limit tells only on which side of the number the result lay.

Regarding `CCCn1c(Oc2cccnc2C)nc2nc(C3CCCC3)[nH]c2c1=O`, the Vd in [1] came out at 2 L/kg. Further, the Ki (usually a dissociation constant, usually derived from enzyme kinetics or from competition with a known ligand) in series [2] is 560 nM; in [3], 6.6 nM; in series [4] it was 0.28 nM; in series [6], 2000 nM. Further, the Drug metabolism is listed as 0.06 nmol/min/mg in [5] and 0.07 nmol/min/mg in [10]. Further, in series [7], the exposure AUC(0-t) (in general, exposure summed from dosing to a finite time, without extrapolation to infinity) was 2.7 µM·h. Further, the figures for the remaining at 0.5 h in series [8] and in series [13] were 78% and 79%, respectively. Moreover, the solubility thermodynamic in series [9] was determined as 38 µM (≈ 13.4 µg/mL); in series [11], 43 µM (≈ 15.2 µg/mL). In series [12], the half-life is 30 min. Also, the clearance – broadly, a measure of how efficiently the substance is removed, as volume per time – in [14] is 55 mL/min/kg. The inhibition at 5 µM in series [15], in [16] and in series [17] was 0% throughout.
On to `CCCn1c(Oc2ccc(F)c(F)c2)nc2nc(C3CCCC3)[nH]c2c1=O`, for which the Vd in series [1] came to 1.73 L/kg. In addition, the inhibition constant Ki in series [2] was over 10000 nM; in [3], 23 nM; in [4], 13 nM; in series [6] it was over 10000 nM. The values for the Drug metabolism in series [5] and in series [10] were 0.05 nmol/min/mg and 0.08 nmol/min/mg, respectively. Also, the exposure AUC(0-t) in [7] came to 10.2 µM·h. In addition, the remaining at 0.5 h in series [8] is 75%; in [13] it was 82%. Further, the solubility thermodynamic in series [9] came out at 17 µM (≈ 6.36 µg/mL); in series [11], 23 µM (≈ 8.61 µg/mL). For the same molecule, in series [12], the half-life is 124 min. In addition, the clearance in series [14] was 13.6 mL/min/kg. The inhibition – broadly, the change of the read-out against control, counted positive when it falls – at 5 µM in series [15] was determined as 10%; in series [16], 7%; in series [17], 34%.
Turning to `CCCn1c(-c2cccc(OC)c2)nc2nc(C3CCCC3)[nH]c2c1=O`, in series [1], the Vd amounted to 1.2 L/kg. Further, the Ki in [2] is 650 to 690 nM; in [3] it was 16 nM; in series [4] it was 15 nM; in [6], at least 10000 nM. In addition, the Drug metabolism was found to be 0.03 nmol/min/mg in [5] and 0.05 nmol/min/mg in series [10]. This molecule gave an area under the curve AUC(0-t) in series [7] of 3.53 µM·h. Also, the remaining at 0.5 h in series [8] worked out at 82%; in [13], 97%. The figures for the solubility thermodynamic in [9] and in [11] were 54 µM (≈ 19 µg/mL) and 63 µM (≈ 22.2 µg/mL), respectively. The half-life in series [12] was 29.4 min. This molecule yielded a clearance in [14] of 39.2 mL/min/kg. For the same molecule, the inhibition at 5 µM turned out to be 1% in [15], 0% in series [16] and 5% in series [17].
